Results on 26 molecules are retold here after ChEMBL document CHEMBL1146599, “Substituted pyrrol-1-ylacetic acids that combine aldose reductase enzyme inhibitory activity and ability to prevent the nonenzymatic irreversible modification of proteins from monosaccharides” (J Med Chem, 2003).

For data set [1], the target named is Aldo-keto reductase family 1 member B1 (Rattus norvegicus) (UniProt P07943). In words: In vitro inhibitory activity against aldose reductase of rat lens at 10E-6 M concentration. The method, boiled down:
(§1)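 Aldose reductase was prepared from lenses quickly removed from euthanized Fischer-344 rats of both sexes. Compounds were dissolved in 0.2 M NaHCO3. Activity was followed spectrophotometrically as NADPH oxidation. Runs were done in triplicate, and values are means with standard error from three determinations.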

Data set [2] has the same target. In words: In vitro inhibitory activity against aldose reductase of rat lens at 10E-8 M concentration. The method, boiled down:
as §1

In data set [3] the target is T1, Albumin (Bos taurus, UniProt P02769). Nature of the data set: Formation of DNPH-reactive carbonyl groups in bovine serum albumin exposed to fructose (1 mM); p<0.01. The format is functional. The following applies: cattle. In short, it runs like this:
(§2)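 Bovine serum albumin (fraction V, essentially fatty acid free) was incubated with fructose for 28 days. Compounds were added as potassium salts dissolved in water. Data are means ± SD with the number of samples given. Significance versus control was assessed by Student's t test.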

For data set [4], the target named is Aldo-keto reductase family 1 member B1 (Rattus norvegicus) (UniProt P07943). In words: In vitro inhibitory activity against aldose reductase of rat lens at 10E-7 M concentration. The method, boiled down: as §1
The target in data set [5] is T1, Albumin. In words: In vitro ability to inhibit the irreversible modification of the model protein albumin in the presence of fructose as glycating agent (1 mM). In short, it runs like this:
as §2

The target of data set [6] is T1, Albumin. In words: In vitro ability to inhibit the irreversible modification of the model protein albumin in the presence of fructose as glycating agent (2.5 mM). The method, boiled down: as §2
Data set [7] deals with T1, Albumin. Nature of the data set: Glycation-induced fluorescence changes of bovine serum albumin when exposed to fructose (5 mM); p<0.001. In kind it is functional. The settings on record: cattle. The method, boiled down:
as §2

Data set [8] has as its target T1, Albumin. Nature of the data set: Formation of DNPH-reactive carbonyl groups in bovine serum albumin exposed to fructose (2.5 mM); p<0.001. The format is functional. The following applies: cattle. The method, boiled down:
as §2

Data set [9] deals with T1, Albumin. Nature of the data set: In vitro ability to inhibit the irreversible modification of the model protein albumin in the presence of fructose as glycating agent (5 mM). In short, it runs like this: as §2
The target of data set [10] is T1, Albumin. Nature of the data set: Formation of DNPH-reactive carbonyl groups in bovine serum albumin exposed to fructose (5 mM); not detectable. The format is functional. The following applies: cattle, 5000 µM. In short, it runs like this:
as §2

The target in data set [11] is T1, Albumin. In words: Glycation-induced fluorescence changes of bovine serum albumin when exposed to fructose (2.5 mM); p<0.001. The format is functional. The settings on record: cattle. The method, boiled down: as §2
The target of data set [12] is T1, Albumin. Nature of the data set: Glycation-induced fluorescence changes of bovine serum albumin when exposed to fructose (1 mM); p<0.01. The following applies: cattle. In kind it is functional. The method, boiled down:
as §2

Data set [13] deals with T1, Albumin. In words: Formation of DNPH-reactive carbonyl groups in bovine serum albumin exposed to fructose (1 mM); p<0.001. The format is functional. The following applies: cattle. The method, boiled down:
as §2

Data set [14] addresses T1, Albumin. Nature of the data set: Glycation-induced fluorescence changes of bovine serum albumin when exposed to fructose (1 mM); p<0.001. The format is functional. The settings on record: cattle. The method, boiled down: as §2
The target in data set [15] is T1, Albumin. In words: Formation of DNPH-reactive carbonyl groups in bovine serum albumin exposed to fructose (2.5 mM); not detectable. In kind it is functional. The settings on record: cattle. In short, it runs like this: as §2
Data set [16] has as its target T1, Albumin. Nature of the data set: Formation of DNPH-reactive carbonyl groups in bovine serum albumin exposed to fructose; not detectable. In kind it is functional. The settings on record: cattle. The method, boiled down: as §2
The target in data set [17] is Aldo-keto reductase family 1 member B1 (Homo sapiens, UniProt P15121). Nature of the data set: (§3) Inhibitory activity against aldose reductase enzyme.
Data set [18] addresses T1, Albumin. In words: Formation of DNPH-reactive carbonyl groups in bovine serum albumin exposed to fructose (1 mM); not detectable. In kind it is functional. The settings on record: cattle. The method, boiled down: as §2
In data set [19] the target is T1, Albumin. In words: Formation of DNPH-reactive carbonyl groups in bovine serum albumin exposed to fructose (5 mM); not detectable. The following applies: cattle. The format is functional. In short, it runs like this:
as §2

Data set [20] addresses T1, Albumin. Nature of the data set: Formation of DNPH-reactive carbonyl groups in bovine serum albumin exposed to fructose; p<0.001. The following applies: cattle. The format is functional. In short, it runs like this: as §2
The target in data set [21] is Aldo-keto reductase family 1 member B1 (Rattus norvegicus) (UniProt P07943). Nature of the data set: In vitro inhibitory activity against aldose reductase of rat lens at 10E-5 M concentration. In short, it runs like this:
as §1

Data set [22] shares this target. Nature of the data set: In vitro inhibitory activity against aldose reductase of rat lens at 10E-9 M concentration. In short, it runs like this: as §1
The target of data set [23] is Aldo-keto reductase family 1 member B1 (Rattus norvegicus, UniProt P07943). The description is as §3. The method, boiled down:
as §1

Values joined by “and” are separate entries in the source; they are usually repeats but may differ in a detail not shown here. Identical values can stand only once.

T1 sequence (P02769 whole entry): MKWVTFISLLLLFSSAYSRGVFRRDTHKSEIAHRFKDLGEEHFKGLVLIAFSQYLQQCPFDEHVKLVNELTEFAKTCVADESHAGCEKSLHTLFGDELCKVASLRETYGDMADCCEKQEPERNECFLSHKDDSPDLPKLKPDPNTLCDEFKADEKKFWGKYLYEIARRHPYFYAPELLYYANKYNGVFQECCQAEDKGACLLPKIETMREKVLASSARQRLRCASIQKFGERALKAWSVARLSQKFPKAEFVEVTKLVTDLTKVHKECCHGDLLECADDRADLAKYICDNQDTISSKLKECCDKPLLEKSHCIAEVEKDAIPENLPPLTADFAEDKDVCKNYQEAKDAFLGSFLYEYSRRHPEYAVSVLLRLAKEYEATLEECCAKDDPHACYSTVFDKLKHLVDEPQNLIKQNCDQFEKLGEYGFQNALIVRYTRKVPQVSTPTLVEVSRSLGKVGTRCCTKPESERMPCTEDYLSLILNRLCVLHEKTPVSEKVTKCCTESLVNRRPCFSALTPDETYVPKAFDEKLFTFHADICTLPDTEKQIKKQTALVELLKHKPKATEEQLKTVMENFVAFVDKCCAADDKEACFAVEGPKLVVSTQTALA

As to `Cn1cc(C(=O)c2ccn(CC(=O)O)c2)c2ccccc21`, in [1], the inhibition (usually the drop in the measured response relative to a control, in per cent) is 38%.
Same read-out and setting: the figure for `Cc1ccc(C(=O)c2ccn(CC(=O)O)c2)cc1` is 46%.
In the case of `COc1ccc(C(=O)c2cc(C(=O)c3ccccc3)n(CC(=O)O)c2)cc1`, the inhibition in data set [2] was 13%; in [4], 51%; in [1] it was 93%. In addition, the Carbonyl group at Albumin [3] was 4.38 nM/mg; on Albumin [8] it was 1.7 nM/mg; on Albumin [10] it was “not detectable”. The Inhibition (as a rule, how much of the control response was suppressed) at Albumin [5] is 20%; on Albumin [6] it was 41% and 66%; at Albumin [9], 75% and 100%. Besides, the inhibition at 1000 µM at Albumin [5] came out at 17%. The Relative florescence on Albumin [7] amounted to 6.9; at Albumin [11], 11.5; at Albumin [12], 23.1.
In turn, `O=C(O)Cn1ccc(C(=O)c2ccc3c(c2)CCO3)c1` returned an inhibition in [1] of 42%.
In turn, `O=C(O)Cn1ccc(C(=O)c2ccc(O)cc2)c1` displayed an inhibition in data set [1] of 45%.
With `O=C(O)Cn1ccc(C(=O)c2ccn(-c3ccccc3)c2)c1`, the Carbonyl group on Albumin [13] is 1.55 nM/mg; on Albumin [15] it was “not detectable”; at Albumin [16], “not detectable”. Besides, the Relative florescence on Albumin [14] is 21; at Albumin [7], 16.4; at Albumin [11], 21. Also, the figures for the inhibition in [4] and in data set [1] were 39% and 67%, respectively. Also, the Inhibition on Albumin [5] was 24% and 69%; on Albumin [9], 41% and 100%.
Take `O=C(O)Cn1ccc(C(=O)c2cccc(Cl)c2)c1`: the inhibition in data set [1] worked out at 44%.
For the molecule `O=C(O)Cn1ccc(C(=O)c2ccc(-c3ccccc3)cc2)c1`, the values for the inhibition in [4] and in [1] were 37% and 76%, respectively.
`O=C(O)Cn1ccc(C(=O)c2ccccc2)c1` came in with an inhibition in data set [1] of 27%.
On the same count and under the same terms, the figure for `O=C(O)Cn1ccc(C(=O)c2ccc([N+](=O)[O-])cc2)c1` is 18%.
Turning to `COc1ccc(C(=O)c2ccn(CC(=O)O)c2)cc1`, the inhibition in [4] turned out to be 26%; in data set [1] it was 72%.
In data set [1], `O=C(O)Cn1ccc(C(=O)Cc2ccccc2)c1` registered an inhibition of 29%.
On to `NC(=O)[C@@H]1C[C@]2(NC(=O)NC2=O)c2cc(F)ccc2O1`, for which the IC50 – broadly, the concentration that gives 50% inhibition – in data set [17] was 35 nM.
As to `O=C(O)Cn1ccc(C(=O)c2ccc(C(F)(F)F)cc2)c1`, the inhibition in data set [1] was 47%.
On to `O=C(O)Cn1ccc(C(=O)c2ccc3ccccc3c2)c1`, for which the inhibition in data set [2] is 49%; in data set [4], 72%; in data set [1], 79%.
On to `O=C(O)Cn1ccc(C(=O)c2ccc3occc3c2)c1`, for which, in [1], the inhibition turned out to be 40%.
Turning to `O=C(O)Cn1cc(C(=O)c2ccccc2)cc1C(=O)c1ccccc1`, the inhibition in data set [2] was determined as 27%; in data set [4] it was 62%; in [1], 82%.
In the case of `O=C(O)Cn1ccc(C(=O)c2ccc(-n3cccc3)cc2)c1`, the Carbonyl group result at Albumin [18], on Albumin [15] and on Albumin [19] was “not detectable” in each case. The results for the Relative florescence on Albumin [14], on Albumin [7] and at Albumin [11] were 17.4, 4.7 and 9.8, respectively. The inhibition in data set [4] came out at 39%; in data set [1], 80%. For the same molecule, the Inhibition was 37% and 100% on Albumin [5]; 65% and 100% at Albumin [6]; 100% on Albumin [9].
In [1], `O=C(O)Cn1cc(C(=O)c2ccccc2)c2ccccc21` registered an inhibition of 38%.
As for `O=C(O)Cn1ccc(C(=O)c2cccc3ccccc23)c1`, the inhibition was 59% in [4] and 58% in data set [1].
`CC(C)(C)c1ccc(C(=O)c2ccn(CC(=O)O)c2)cc1` came in with an inhibition in data set [1] of 41%.
Molecule `Cc1c(C)c2c(c(C)c1O)CCC(C)(C(=O)O)O2` (stereo unspecified) [TROLOX] registered a Relative florescence on Albumin [14] of 12.8. Also, the Inhibition on Albumin [5] was 54% and 32%. This molecule also gave a Carbonyl group on Albumin [20] of 3.44 nM/mg. This molecule also came in with an inhibition in data set [21] of 12%.
The molecule `O=C(O)Cn1cccc1C(=O)c1ccccc1` had an inhibition in data set [21] of 36%.
`O=C(O)Cn1ccc(Cc2ccccc2)c1` displayed an inhibition in data set [1] of 9%.
Still for that read-out and setting: the figure for `O=C(O)Cn1ccc(C(=O)c2ccc(Cl)cc2)c1` is 41%.
Turning to `COc1ccc(C(=O)c2cc(C(=O)c3ccc(OC)cc3)n(CC(=O)O)c2)cc1`, the inhibition was determined as 59% in [2], 94% in [4], 41% in [22] and 96% in [1]. The Carbonyl group on Albumin [13] was 2.52 nM/mg; at Albumin [15], “not detectable”; at Albumin [19], “not detectable”. In addition, the values for the Relative florescence on Albumin [14], at Albumin [7] and at Albumin [11] were 17.3, 3.3 and 11.8, respectively. For the same molecule, the Inhibition on Albumin [5] is 50%; on Albumin [6], 57% and 100%; at Albumin [9], 100%. On Albumin [5], the inhibition at 1000 µM is 38%. Further, in data set [23], the IC50 was found to be 2.36 nM.
